Columns and labels:
[1] = folding enthalpy; higher = less favourable; fluorescence melt of hairpins on a sequencing array, two-state fit; settings: sodium 0.088 M
Procedure, shortened: (§1)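 Folding enthalpy and melting temperature come from bootstrapped two-state fits to Cy3 fluorescence of library hairpins carrying annealed Cy3 and quencher oligos on a sequenced MiSeq flow cell. Imaging was done in 50 mM Na-HEPES pH 8.0, 25 mM NaCl, stepping by 2.5 °C up to 60 °C, and signals were normalised to pre-quench Cy3 and to control constructs. Results of four replicates were combined by inverse variance, and fitted temperatures were raised by 9.35 °C to match UV melts.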

[2] = melting temperature; fluorescence melt of hairpins on a sequencing array, two-state fit, raised by 9.35 °C to match UV melts; settings: sodium 0.088 M
Procedure, shortened: as §1

| Sequence | folding enthalpy [1] [kcal/mol] | Tm [2] [°C] |
| --- | --- | --- |
| GCAACCGAAAGGTAATGC ((((((....)))..))) | -20.1 | 38.6 |
| GCAACCGAAAGGTGTGC ((((((....))).))) | -23.2 | 52.4 |
| GCAACCGAAAGGTGTTGC ((((((....)))..))) | -19 | 50 |
| GCAACCGGAAACGGTCGC ((.((((....)))).)) | -29.8 | 52.8 |
| GCAACCTCGAAAGAGTGC (((..(((....)))))) | -21.7 | 36.9 |
| GCAACGCGAAAGCATCGC ((.(.((....)).).)) | -13.5 | 39.2 |
| GCAACGCGAAAGCATGGC ((.(.((....)).).)) | -13.1 | 33.8 |
| GCAACGCGAAAGCCGTGC (((..((....))..))) | -14.8 | 49 |
| GCAACGCGAAAGCCTGGC ((.(.((....)).).)) | -6.76 | 30.8 |
| GCAACGCGAAAGCGTGC (((.(((....)))))) | -14.2 | 69.1 |
| GCAACGCGAAAGCTATGC (((..((....))..))) | -11.6 | 36.8 |
| GCAACGCGAAAGCTTCGC ((.(.((....)).).)) | -8.73 | 30 |
| GCAACGGGAAACCGCTGC (((.(((....))).))) | -44 | 51.5 |
| GCAACTCGAAAGAGTGC (((.(((....)))))) | -33.5 | 55.8 |
| GCAACTGCGAAAGCATGC (((..(((....)))))) | -13.5 | 40.2 |
| GCAACTGGAAACAGTTGC (((((((....))))))) | -47.5 | 67.1 |
| GCAAGAACGAAAGTTTGC (((..(((....)))))) | -22.5 | 42.7 |
| GCAAGAGGAAACTCTCGC ((.((((....)))).)) | -25.6 | 37.6 |
| GCAAGAGGAAACTCTTGC (((((((....))))))) | -40.5 | 64.9 |
| GCAAGCGAAAGCTCTGC ((((((....))).))) | -20 | 45.9 |
| GCAAGCGGAAACGCCTGC (((.(((....))).))) | -17.1 | 54.2 |
| GCAAGCGGAAACGCTCGC ((.((((....)))).)) | -22.6 | 52.7 |
| GCAAGCTCGAAAGAGTGC (((..(((....)))))) | -16.9 | 36.9 |

| Sequence | folding enthalpy [1] [kcal/mol] | Tm [2] [°C] |
| --- | --- | --- |
| GCAAGGCGAAAGCATAGC ((.(.((....)).).)) | -14.8 | 39.6 |
| GCAAGGCGAAAGCCAGGC ((..(((....)))..)) | -18.8 | 52.2 |
| GCAAGGCGAAAGCGTTGC ((((.((....)).)))) | -33.1 | 67.2 |
| GCAAGGGGAAACCCCTGC (((.(((....))).))) | -27.4 | 51.1 |
| GCAAGGGGAAACCCTCGC ((.((((....)))).)) | -23.4 | 45 |
| GCAAGTGGAAACGCTTGC (((((.(....).))))) | -39.1 | 54.9 |
| GCAAGTTCGAAAGAATGC (((..(((....)))))) | -11.8 | 27.3 |
| GCAATAGGAAACCATTGC (((((.(....).))))) | -28 | 39.2 |
| GCAATCACGAAAGTGTGC (((..(((....)))))) | -19.5 | 39.9 |
| GCAATCCGAAAGGACTGC (((.(((....))).))) | -17.6 | 49.8 |
| GCAATCCGAAAGGAGTGC (((.(((....))).))) | -48 | 61.1 |
| GCAATCGAAAGATCTGC ((((((....))).))) | -18 | 35.2 |
| GCAATCGAAAGATTGC ((((((....)))))) | -42.2 | 64 |
| GCAATCGAAAGATTTTGC ((((((....)))..))) | -14.8 | 28.8 |
| GCAATCGGAAACGATCAC (..((((....))))..) | -12 | 25.1 |
| GCAATGCCGAAAGGCTGC (((..(((....)))))) | -15.6 | 49.1 |
| GCAATGCGAAAGCAAGGC ((..(((....)))..)) | -18.7 | 43.7 |
| GCAATGCGAAAGCACGGC ((..(((....)))..)) | -19.9 | 36.3 |
| GCAATGCGAAAGCATGC (((.(((....)))))) | -22.9 | 63 |
| GCAATGCGAAAGCGTGGC ((.(.((....)).).)) | -33.7 | 56.6 |
| GCAATGCGAAAGCTTTGC ((((.((....)).)))) | -39.1 | 63 |
| GCAATGGGAAACCATCAC (..((((....))))..) | -10.7 | 22.8 |
| GCAATGGGAAACCATTAC (.(((((....))))).) | -14.9 | 33.9 |

— the array DNA melting data of Ke et al. (doi:10.1101/2024.01.08.574731)
